Data from PMC9508631 (Saudi Pharmaceutical Journal : SPJ, 2022).

Key:
PDE5 = conditions: ref Bischoff, 2004; cited from earlier work
[1] = Stability of TAD in rat plasma under storage and processing conditions; type: in vitro ADME; conditions: for Processed sample stability, RE% / Processed sample stability, calculated conc. (Mean ± SD): autosampler, room temperature 24 h; for Freeze–thaw stability, RE% / Freeze–thaw stability, calculated conc. (Mean ± SD): three freeze–thaw cycles; for Long term stability, RE% / Long term stability, calculated conc. (Mean ± SD): −30 °C for 30 days
How it was run: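 Test compound spiked into blank rat plasma as QC samples at 0.5, 10 and 100 ng mL−1. Conditions: bench-top thaw at room temperature for 6 h (triplicates); −30 °C for 30 days; three freeze–thaw cycles (24 h at −30 °C, ambient thaw); processed samples held in the autosampler at room temperature for 24 h. Quantified by FPSE-UPLC-ESI-MS/MS, with peak areas compared against freshly prepared QCs; acceptance RE <15%.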

[2] = actual conc. 0.5 ng mL^-1, room temperature 6 h

| Processed sample stability, RE% ([1]; actual conc. 0.5 ng mL^-1) | Processed sample stability, calculated conc. (Mean ± SD) ([1]; actual conc. 0.5 ng mL^-1) | Benchtop stability, RE% [1, 2] | Benchtop stability, calculated conc. (Mean ± SD) [1, 2] | Freeze–thaw stability, RE% ([1]; actual conc. 0.5 ng mL^-1) | Freeze–thaw stability, calculated conc. (Mean ± SD) ([1]; actual conc. 0.5 ng mL^-1) | Long term stability, RE% ([1]; actual conc. 0.5 ng mL^-1) | Long term stability, calculated conc. (Mean ± SD) ([1]; actual conc. 0.5 ng mL^-1) | Processed sample stability, RE% ([1]; actual conc. 10 ng mL^-1) | Processed sample stability, calculated conc. (Mean ± SD) ([1]; actual conc. 10 ng mL^-1) | Benchtop stability, calculated conc. (Mean ± SD) ([1]; actual conc. 10 ng mL^-1, room temperature 6 h) | Freeze–thaw stability, calculated conc. (Mean ± SD) ([1]; actual conc. 10 ng mL^-1) | Long term stability, RE% ([1]; actual conc. 10 ng mL^-1) | Long term stability, calculated conc. (Mean ± SD) ([1]; actual conc. 10 ng mL^-1) | Processed sample stability, calculated conc. (Mean ± SD) ([1]; actual conc. 100 ng mL^-1) | Benchtop stability, calculated conc. (Mean ± SD) ([1]; actual conc. 100 ng mL^-1, room temperature 6 h) | Freeze–thaw stability, RE% ([1]; actual conc. 100 ng mL^-1) | Freeze–thaw stability, calculated conc. (Mean ± SD) ([1]; actual conc. 100 ng mL^-1) | Stability in rat plasma under the storage and processing situations ([1]; all four stability tests, RE% and RSD% within 15%) | SMILES | Selectivity for PDE5 (PDE5) |
| --- | --- | --- | --- | --- | --- | --- | --- | --- | --- | --- | --- | --- | --- | --- | --- | --- | --- | --- | --- | --- |
| – | – | – | – | – | – | – | – | – | – | – | – | – | – | – | – | – | – | – | CCCc1nn(C)c2c(=O)[nH]c(-c3cc(S(=O)(=O)N4CCN(C)CC4)ccc3OCC)nc12 [SLD, sildenafil] | 41 times |
| −2.0% | 0.490 ± 0.011 ng/mL | −1.60% | 0.492 ± 0.012 ng/mL | −3.8% | 0.481 ± 0.022 ng/mL | −2.60% | 0.487 ± 0.018 ng/mL | 0.50% | 10.05 ± 0.195 ng/mL | 9.98 ± 0.251 ng/mL | 9.85 ± 0.263 ng/mL | 1.10% | 10.11 ± 0.219 ng/mL | 99.48 ± 1.824 ng/mL | 99.90 ± 1.850 ng/mL | 0.22% | 100.22 ± 2.054 ng/mL | stable | CN1CC(=O)N2[C@H](c3ccc4c(c3)OCO4)c3[nH]c4ccccc4c3C[C@@H]2C1=O [TAD, Tadalafil] | 1000 times |
